Test system: U2OS
Assay: Multiplex assay against U2OS
Format: toxicity, cell-based
Details: human
Summary of the method: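 Imaging took place on a CQ1 microscope at 37°C and 5% CO2 once compound had been added to live cells stained at seeding with Hoechst33342, BioTracker Green Microtubule Cytoskeleton Dye, MitoTracker Red and Annexin V Alexa Fluor 680. CellPathfinder machine-learning gating classed cells as Hoechst high-intensity objects or normal cells, classed normal cells as having healthy, pyknosed or fragmented nuclei, and classed pyknosed cells as mitotic or apoptotic. Tubulin, mitochondrial-mass and membrane-permeability phenotypes are per cents of the healthy-nucleus cells.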

[1] = 12 h, 1 µM, compound concentration 1 uM, replicate 1
[2] = 12 h, 1 µM, compound concentration 1 uM, replicate 2
[3] = 12 h, 10 µM, compound concentration 10 uM, replicate 1
[4] = 12 h, 10 µM, compound concentration 10 uM, replicate 2
[5] = 24 h, 1 µM, compound concentration 1 uM, replicate 1
[6] = 24 h, 1 µM, compound concentration 1 uM, replicate 2
[7] = 24 h, 10 µM, compound concentration 10 uM, replicate 1
[8] = 24 h, 10 µM, compound concentration 10 uM, replicate 2
[9] = 48 h, 1 µM, compound concentration 1 uM, replicate 1
[10] = 48 h, 1 µM, compound concentration 1 uM, replicate 2
[11] = 48 h, 10 µM, compound concentration 10 uM, replicate 1
[12] = 48 h, 10 µM, compound concentration 10 uM, replicate 2

## COc1ccc2[nH]c(I)c(CCNC(C)=O)c2c1 [IODOMELATONIN]
[1]
  Population Apoptotic (%): 68%
  Population Fragmented Nuclei (%): 19%
  Population Healthy Nuclei (%): 74%
  Population Hoechst High Intensity Objects (%): 2%
  Population Membrane Permeable-Phenotype (%): 4%
  Population Mitochondria Different-Phenotype (%): 3%
  Population Mitotic Cells (%): 31%
  Population Normal (%): 97%
  Population Pyknosed Nuclei (%): 5%
  Population Tubulin-Different-Phenotype (%): 1%
  Total Cell Count: 282
[2]
  Population Apoptotic (%): 37%
  Population Fragmented Nuclei (%): 11%
  Population Healthy Nuclei (%): 83%
  Population Hoechst High Intensity Objects (%): 0%
  Population Membrane Permeable-Phenotype (%): 5%
  Population Mitochondria Different-Phenotype (%): 1%
  Population Mitotic Cells (%): 62%
  Population Normal (%): 99%
  Population Tubulin-Different-Phenotype (%): 2%
  Total Cell Count: 156
[3]
  Population Apoptotic (%): 77%
  Population Fragmented Nuclei (%): 25%
  Population Healthy Nuclei (%): 64%
  Population Hoechst High Intensity Objects (%): 3%
  Population Membrane Permeable-Phenotype (%): 2%
  Population Mitochondria Different-Phenotype (%): 1%
  Population Mitotic Cells (%): 22%
  Population Normal (%): 96%
  Population Pyknosed Nuclei (%): 9%
  Population Tubulin-Different-Phenotype (%): 1%
  Total Cell Count: 231
[4]
  Population Apoptotic (%): 80%
  Population Fragmented Nuclei (%): 41%
  Population Healthy Nuclei (%): 54%
  Population Hoechst High Intensity Objects (%): 0%
  Population Membrane Permeable-Phenotype (%): 10%
  Population Mitochondria Different-Phenotype (%): 6%
  Population Mitotic Cells (%): 20%
  Population Normal (%): 99%
  Population Pyknosed Nuclei (%): 3%
  Population Tubulin-Different-Phenotype (%): 2%
  Total Cell Count: 134
[5]
  Population Apoptotic (%): 86%
  Population Fragmented Nuclei (%): 16%
  Population Healthy Nuclei (%): 75%
  Population Hoechst High Intensity Objects (%): 1%
  Population Membrane Permeable-Phenotype (%): 3%
  Population Mitochondria Different-Phenotype (%): 1%
  Population Mitotic Cells (%): 13%
  Population Normal (%): 98%
  Population Pyknosed Nuclei (%): 8%
  Population Tubulin-Different-Phenotype (%): 2%
  Total Cell Count: 354
[6]
  Population Apoptotic (%): 80%
  Population Fragmented Nuclei (%): 15%
  Population Healthy Nuclei (%): 78%
  Population Membrane Permeable-Phenotype (%): 8%
  Population Mitochondria Different-Phenotype (%): 0%
  Population Mitotic Cells (%): 20%
  Population Pyknosed Nuclei (%): 5%
  Total Cell Count: 179
[7]
  Population Apoptotic (%): 95%
  Population Fragmented Nuclei (%): 25%
  Population Healthy Nuclei (%): 66%
  Population Hoechst High Intensity Objects (%): 1%
  Population Membrane Permeable-Phenotype (%): 4%
  Population Mitochondria Different-Phenotype (%): 1%
  Population Mitotic Cells (%): 4%
  Population Normal (%): 98%
  Population Pyknosed Nuclei (%): 8%
  Population Tubulin-Different-Phenotype (%): 1%
  Total Cell Count: 273
[8]
  Population Apoptotic (%): 88%
  Population Fragmented Nuclei (%): 34%
  Population Healthy Nuclei (%): 59%
  Population Membrane Permeable-Phenotype (%): 7%
  Population Mitochondria Different-Phenotype (%): 5%
  Population Mitotic Cells (%): 11%
  Population Pyknosed Nuclei (%): 5%
  Population Tubulin-Different-Phenotype (%): 2%
  Total Cell Count: 153
[9]
  Population Apoptotic (%): 92%
  Population Fragmented Nuclei (%): 12%
  Population Healthy Nuclei (%): 79%
  Population Hoechst High Intensity Objects (%): 1%
  Population Membrane Permeable-Phenotype (%): 5%
  Population Mitochondria Different-Phenotype (%): 2%
  Population Mitotic Cells (%): 7%
  Population Normal (%): 98%
  Population Pyknosed Nuclei (%): 7%
  Population Tubulin-Different-Phenotype (%): 3%
  Total Cell Count: 509
[10]
  Population Apoptotic (%): 86%
  Population Fragmented Nuclei (%): 13%
  Population Healthy Nuclei (%): 81%
  Population Membrane Permeable-Phenotype (%): 4%
  Population Mitotic Cells (%): 13%
  Population Pyknosed Nuclei (%): 5%
  Total Cell Count: 284
[11]
  Population Apoptotic (%): 97%
  Population Fragmented Nuclei (%): 21%
  Population Healthy Nuclei (%): 68%
  Population Hoechst High Intensity Objects (%): 2%
  Population Membrane Permeable-Phenotype (%): 5%
  Population Mitochondria Different-Phenotype (%): 0%
  Population Mitotic Cells (%): 2%
  Population Normal (%): 97%
  Population Pyknosed Nuclei (%): 9%
  Population Tubulin-Different-Phenotype (%): 2%
  Total Cell Count: 373
[12]
  Population Apoptotic (%): 100%
  Population Fragmented Nuclei (%): 29%
  Population Healthy Nuclei (%): 65%
  Population Hoechst High Intensity Objects (%): 0%
  Population Membrane Permeable-Phenotype (%): 7%
  Population Mitochondria Different-Phenotype (%): 5%
  Population Mitotic Cells (%): 0%
  Population Normal (%): 99%
  Population Pyknosed Nuclei (%): 5%
  Population Tubulin-Different-Phenotype (%): 4%
  Total Cell Count: 209
